In ChEMBL document CHEMBL1126590, “32-Methyl-32-oxylanosterols: dual-action inhibitors of cholesterol biosynthesis” (J Med Chem, 1993):

B1: Lanosterol 14-alpha demethylase (Rattus norvegicus) (protein)
chain: MVLLGLLQSGGSVLGQAMEQVTGGNLLSTLLIACAFTLSLVYLFRLAVGHMVQLPAGAKSPPYIYSPIPFLGHAIAFGKSPIEFLENAYEKYGPVFSFTMVGKTFTYLLGSDAAALLFNSKNEDLNAEEVYGRLTTPVFGKGVAYDVPNAVFLEQKKILKSGLNIAHFKQYVSIIEKEAKEYFKSWGESGERNVFEALSELIILTASHCLHGKEIRSQLNEKVAQLYADLDGGFSHAAWLLPGWLPLPSFRRRDRAHREIKNIFYKAIQKRRLSKEPAEDILQTLLDSTYKDGRPLTDDEIAGMLIGLLLAGQHTSSTTSAWMGFFLARDKPLQDKCYLEQKTVCGEDLPPLTYEQLKDLNLLDRCIKETLRLRPPIMTMMRMAKTPQTVAGYTIPPGHQVCVSPTVNQRLKDSWVERLDFNPDRYLQDNPASGEKFAYVPFGAGRHRCIGENFAYVQIKTIWSTMLRLYEFDLINGYFPSVNYTTMIHTPENPVIRYKRRSK

Legend:
[1] = target: T1, Lanosterol 14-alpha demethylase (Rattus norvegicus, UniProt Q64654); test: (§1) Inhibition rat liver microsome cytochrome P450DM; format: microsomes
T1 sequence (Q64654 whole entry): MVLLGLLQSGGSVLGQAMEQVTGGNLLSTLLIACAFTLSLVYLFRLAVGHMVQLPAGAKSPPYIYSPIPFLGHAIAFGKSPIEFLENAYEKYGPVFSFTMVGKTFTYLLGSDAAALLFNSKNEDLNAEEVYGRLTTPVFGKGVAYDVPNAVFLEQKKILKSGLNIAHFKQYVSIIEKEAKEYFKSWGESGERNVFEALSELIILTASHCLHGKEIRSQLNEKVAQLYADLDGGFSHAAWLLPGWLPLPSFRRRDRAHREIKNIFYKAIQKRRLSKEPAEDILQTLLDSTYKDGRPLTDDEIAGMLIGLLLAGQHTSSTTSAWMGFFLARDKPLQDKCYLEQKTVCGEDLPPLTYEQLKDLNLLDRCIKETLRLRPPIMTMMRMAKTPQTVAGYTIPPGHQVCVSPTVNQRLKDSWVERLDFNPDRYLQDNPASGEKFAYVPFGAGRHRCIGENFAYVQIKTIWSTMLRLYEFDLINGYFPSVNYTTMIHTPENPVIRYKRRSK
Outline: (§2)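 Buffer: phosphate pH 7.4 with glutathione, EDTA, 20% glycerol, NAD(P)H cofactors, isocitrate/isocitrate dehydrogenase, MgCl2, AY-9944, NaCN. Diene product quantified by UV-HPLC. IC50 taken from linear plots of reciprocal turnover vs inhibitor concentration.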

[2] = target: T2, 3-hydroxy-3-methylglutaryl-coenzyme A reductase (Homo sapiens, UniProt P04035); test: Inhibition of HMG-coA Reductase enzyme in chinese hamster ovary cells; format: cell-based, Cricetulus griseus, CHO
T2 sequence (P04035 whole entry): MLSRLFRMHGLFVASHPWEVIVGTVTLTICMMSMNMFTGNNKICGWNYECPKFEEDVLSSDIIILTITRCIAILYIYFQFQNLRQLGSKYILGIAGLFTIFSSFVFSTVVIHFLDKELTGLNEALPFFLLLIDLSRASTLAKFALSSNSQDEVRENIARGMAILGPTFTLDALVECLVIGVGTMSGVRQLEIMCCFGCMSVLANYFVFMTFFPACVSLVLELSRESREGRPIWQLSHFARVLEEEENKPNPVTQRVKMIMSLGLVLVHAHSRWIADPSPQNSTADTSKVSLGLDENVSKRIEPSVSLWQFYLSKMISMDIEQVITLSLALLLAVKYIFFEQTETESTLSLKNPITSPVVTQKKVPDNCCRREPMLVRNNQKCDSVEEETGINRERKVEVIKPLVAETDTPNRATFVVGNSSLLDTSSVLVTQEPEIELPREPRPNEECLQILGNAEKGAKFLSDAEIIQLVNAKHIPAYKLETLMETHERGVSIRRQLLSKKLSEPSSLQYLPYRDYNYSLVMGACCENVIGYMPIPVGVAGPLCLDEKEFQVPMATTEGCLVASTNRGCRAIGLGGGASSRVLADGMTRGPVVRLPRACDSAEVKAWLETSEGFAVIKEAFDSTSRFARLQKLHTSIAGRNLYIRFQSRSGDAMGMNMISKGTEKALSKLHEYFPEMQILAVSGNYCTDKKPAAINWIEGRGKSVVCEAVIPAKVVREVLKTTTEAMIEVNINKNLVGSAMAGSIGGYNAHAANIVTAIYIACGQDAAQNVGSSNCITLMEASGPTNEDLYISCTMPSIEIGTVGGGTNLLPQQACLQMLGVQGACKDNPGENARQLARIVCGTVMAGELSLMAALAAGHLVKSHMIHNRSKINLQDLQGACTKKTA
Outline: (§3)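 Cells grown in McCoy's 5a medium with 1% delipidated FBS under 5% CO2 and treated 4 h with compound given as a BSA suspension from an ethanol stock (final BSA 0.5 mg/mL, ethanol ≤0.5%). Cells permeabilized with 30 μg/mL digitonin in CSK buffer pH 6.8, then preincubated 20 min at 37 °C. Conversion of [14C]HMG-CoA to mevalonolactone measured with [3H]mevalonolactone internal standard and TLC separation. Value is the concentration reducing activity to 50% of control.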

[3] = target: Lanosterol 14-alpha demethylase (Cricetulus griseus); test: Inhibition of cytochrome P450DM in intact CHO cells
[4] = target: T2, 3-hydroxy-3-methylglutaryl-coenzyme A reductase; test: Inhibition of HMG-coA Reductase enzyme in AR45 cells; format: cell-based; outline: as §3
[5] = substrate: [H][C@]1([C@]([H])(C)CCCC(C)C)CC[C@@]2(C)C3=C(CC[C@]12C)[C@@]1(C)CC[C@H](O)C(C)(C)C1CC3; test: as §1; format: microsomes; outline: as §2

Row | Molecule | IC50 [1] [nM] | IC50 [2] [nM] | IC50 [3] [nM] | IC50 [4] [nM] | IC50 ([4]; ar45) [nM] | Km [5] [µM]
1 | CC(=O)[C@@]12CC[C@H]([C@H](C)CCCC(C)C)[C@@]1(C)CCC1C2=CCC2C(C)(C)[C@@H](O)CC[C@]12C (stereo partly drawn) | 9100 | 1000 | 2700 | > 20000 |  | 
2 | CC(C)CCC[C@@H](C)[C@H]1CC[C@@]2(C(C)O)C3=CCC4C(C)(C)[C@@H](O)CC[C@]4(C)C3CC[C@]12C (stereo in doubt; 17a) | 330 | 3000 | 300 |  | > 20000 | 
3 | CC(C)CCC[C@@H](C)[C@H]1CC[C@@]2(C(C)O)C3=CCC4C(C)(C)[C@@H](O)CC[C@]4(C)C3CC[C@]12C (stereo in doubt; 17b) | 1600 | 1500 | 300 | > 20000 |  | 
4 | B1 |  |  |  |  |  | 33
